Experimental data from ChEMBL document CHEMBL4020770, “Discovery of N-substituted-endo-3-(8-aza-bicyclo[3.2.1]oct-3-yl)-phenol and -phenyl carboxamide series of μ-opioid receptor antagonists” (Bioorg Med Chem Lett, 2017).

Experiments:
Mu-type opioid receptor = Mu-type opioid receptor (Homo sapiens, UniProt P35372); assay: Displacement of [3H]DPN from recombinant human mu opioid receptor expressed in CHOK1 cell membranes
How it was run: (§1)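 Competition binding with the radioligand [3H]-DPN on membranes from CHO-K1 cells stably transfected with human recombinant μ or δ opioid receptor or guinea pig κ opioid receptor. Affinity is reported as pKi.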

[1] = biological target: Delta-type opioid receptor (Homo sapiens, UniProt P41143); assay: Displacement of [3H]DPN from recombinant human delta opioid receptor expressed in CHOK1 cell membranes; how it was run: as §1
Chain of Delta-type opioid receptor (P41143 whole entry): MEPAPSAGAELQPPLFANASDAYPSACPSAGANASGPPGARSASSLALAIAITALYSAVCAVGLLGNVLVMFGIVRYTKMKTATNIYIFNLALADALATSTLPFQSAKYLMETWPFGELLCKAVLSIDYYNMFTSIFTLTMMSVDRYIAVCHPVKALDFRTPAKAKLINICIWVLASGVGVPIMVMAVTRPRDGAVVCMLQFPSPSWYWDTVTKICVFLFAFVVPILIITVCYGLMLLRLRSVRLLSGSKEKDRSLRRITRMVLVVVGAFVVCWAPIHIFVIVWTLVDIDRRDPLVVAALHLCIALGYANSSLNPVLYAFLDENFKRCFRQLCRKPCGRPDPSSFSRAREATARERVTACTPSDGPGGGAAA

Liver [2] = assay: (§2) Half life in rat liver microsomes; type: ADME, microsome; settings: microsomes
Liver [3] = assay: (§3) Half life in human liver microsomes; type: ADME, microsome; settings: microsomes
Liver [4] = assay: (§4) Half life in dog liver microsomes; type: ADME, Canis lupus familiaris, microsome; settings: microsomes
[5] = biological target: Kappa-type opioid receptor (Cavia porcellus, UniProt P41144); assay: Displacement of [3H]DPN from guinea pig kappa opioid receptor expressed in CHOK1 cell membranes; how it was run: as §1
Chain of Kappa-type opioid receptor (P41144 whole entry): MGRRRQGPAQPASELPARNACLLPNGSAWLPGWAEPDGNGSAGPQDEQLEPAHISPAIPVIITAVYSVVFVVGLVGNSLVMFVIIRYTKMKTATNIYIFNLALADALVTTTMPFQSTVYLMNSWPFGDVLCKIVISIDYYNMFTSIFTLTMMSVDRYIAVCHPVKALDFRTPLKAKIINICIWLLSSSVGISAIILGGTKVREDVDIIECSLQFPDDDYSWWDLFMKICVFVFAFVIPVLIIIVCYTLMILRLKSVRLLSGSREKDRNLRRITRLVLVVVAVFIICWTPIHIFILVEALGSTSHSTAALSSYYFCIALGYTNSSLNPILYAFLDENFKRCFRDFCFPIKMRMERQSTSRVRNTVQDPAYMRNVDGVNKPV

[6] = as §3; type: ADME, microsome; settings: liver microsomes
[7] = as §4; type: ADME, Canis lupus familiaris, microsome; settings: liver microsomes
[8] = as §2; type: ADME, microsome; settings: liver microsomes

Chain of Mu-type opioid receptor (P35372 whole entry): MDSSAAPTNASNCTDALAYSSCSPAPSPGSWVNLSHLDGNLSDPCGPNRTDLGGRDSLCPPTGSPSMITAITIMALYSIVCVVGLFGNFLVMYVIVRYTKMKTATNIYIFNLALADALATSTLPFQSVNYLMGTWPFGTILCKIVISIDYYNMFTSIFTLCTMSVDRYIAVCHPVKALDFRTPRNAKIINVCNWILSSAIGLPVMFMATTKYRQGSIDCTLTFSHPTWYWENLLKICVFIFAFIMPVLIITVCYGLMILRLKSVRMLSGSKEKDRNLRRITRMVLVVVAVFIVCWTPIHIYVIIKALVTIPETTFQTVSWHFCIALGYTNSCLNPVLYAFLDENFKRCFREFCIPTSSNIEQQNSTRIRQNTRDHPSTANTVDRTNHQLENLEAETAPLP

Structure (SMILES)	Ki (Mu-type opioid receptor) [nM]	Ki [1] [nM]	t1/2 (Liver [2]) [min]	t1/2 (Liver [3]) [min]	t1/2 (Liver [4]) [min]	Ki [5] [nM]	half-life [6] [min]	half-life [7] [min]	half-life [8] [min]
CCCCCCCN1[C@@H]2CC[C@@H]1CC(c1cccc(C(N)=O)c1)C2 (some centres not stated)	31.6	501	7	10	2				
CCCCCCCN1[C@@H]2CC[C@@H]1CC(c1cccc(C(N)=O)c1)C2 (relative stereo)	0.398	3.16	> 90	40	20	0.398			
NC(=O)c1cccc(C2C[C@H]3CC[C@H](C2)N3CC(O)Cc2ccccc2)c1 (relative stereo)	0.251	3.98	31			0.316	> 90	> 90	
CCCCCCCN1[C@@H]2CC[C@@H]1CC(c1cccc(O)c1)C2 (relative stereo; 17b)	20	251	2	2	9	25.1			
O=C1c2ccccc2C(=O)N1CCCCN1[C@@H]2CC[C@@H]1CC(c1cccc(O)c1)C2 (relative stereo; 21b)	39.8	794	21	38	12	79.4			
O=C(CN1[C@@H]2CC[C@@H]1CC(c1cccc(O)c1)C2)C1CCCCC1 (relative stereo; 22a)	0.1	0.501				0.01	12	2	2
NC(=O)c1cccc(C2C[C@H]3CC[C@H](C2)N3CCCc2ccccc2)c1 (relative stereo; 24a)	0.126	1.26	> 90		> 90	0.158	> 90		
NC(=O)c1cccc(C2C[C@H]3CC[C@H](C2)N3CCCc2ccccc2)c1 (relative stereo; 24b)	15.8	200	11		18				
NC(=O)c1cccc(C2C[C@H]3CC[C@H](C2)N3Cc2c(F)cccc2F)c1 (relative stereo; 26a)	31.6	316	26			15.8	> 90	> 90	
NC(=O)c1cccc(C2C[C@H]3CC[C@H](C2)N3Cc2c(F)cccc2F)c1 (relative stereo; 26b)	1260	5010	74			398			
CC(C)(C)c1ccc(CN2[C@@H]3CC[C@@H]2CC(c2cccc(C(N)=O)c2)C3)cc1 (relative stereo; 28a)	0.1	1.58				0.1	> 90	> 90	> 90
NC(=O)c1cccc(C2C[C@H]3CC[C@H](C2)N3CCCCN2C(=O)c3ccccc3C2=O)c1 (relative stereo; 29a)	1.58	79.4				3.16	> 90	18	> 90
NC(=O)c1cccc(C2C[C@H]3CC[C@H](C2)N3CC(=O)C2CCCCC2)c1 (relative stereo; 30b)	15.8	398	81		9	20			
NC(=O)c1cccc(C2C[C@H]3CC[C@H](C2)N3CC(O)Cc2ccccc2)c1 (stereo in doubt; 31b)	31.6	501	14		59	79.4			
